This is a sample that favours compounds with a hit; in the whole collection about 1.4% have one here.
FXIIa inh 1536 = blocks human coagulation factor XIIa protease activity. P00748. purified FXIIa, Boc-QGR-AMC fluorogenic substrate, 2 h. inhibition, % at 5 µM. hit rate 0.3% among 220,000. AID 800; in the data active = inhibition above about 40%
Calpain2 inh = inhibitors of pig calpain II. AID 1236. inhibition, % at 16 µM. purified calpain II, fluorogenic peptide substrate, 30 min. hit rate 0.37% among 220,000;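 active = inhibition above about 50%, limit read from the data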
hK5 inh = kallikrein 5 (human) inhibition; hit rate 0.59% among 210,000; recombinant hK5, fluorogenic AMC substrate cleavage; AID 873; inhibition, % at 5 µM;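 active = inhibition of 40% or more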
Thrombin inh = inhibitors of human thrombin | inhibition, % at 5 µM | AID 1046 | alpha-thrombin, Boc-VPR-AMC fluorogenic substrate cleavage | hit rate 0.26% among 220,000;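 active = inhibition at or above 40%; inactive = inhibition below 40%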
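System – human alpha-thrombin · Medium – pH 7.5 Tris (50 mM) with NaCl 150 mM, Tween 20 0.05% · Compound – single-point dosing at 5 µM, 0.2% DMSO · Incubation – enzyme reaction carried out at room temperature · Technique – fluorescence of released AMC, ex 355 nm, em 460 nm · Read-out basis – % inhibition of thrombin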
FXIa inh = factor XIa (human) inhibition | purified FXIa, Boc-Glu-Ala-Arg-AMC fluorogenic substrate | AID 798 | inhibition, % at 5 µM | hit rate 0.14% among 220,000;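 active = inhibition of at least 40%; inactive = inhibition below 40%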;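 also: fluorescence of freed AMC excited at 355 nm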
Target sequence (P03951 19-387 limits assumed): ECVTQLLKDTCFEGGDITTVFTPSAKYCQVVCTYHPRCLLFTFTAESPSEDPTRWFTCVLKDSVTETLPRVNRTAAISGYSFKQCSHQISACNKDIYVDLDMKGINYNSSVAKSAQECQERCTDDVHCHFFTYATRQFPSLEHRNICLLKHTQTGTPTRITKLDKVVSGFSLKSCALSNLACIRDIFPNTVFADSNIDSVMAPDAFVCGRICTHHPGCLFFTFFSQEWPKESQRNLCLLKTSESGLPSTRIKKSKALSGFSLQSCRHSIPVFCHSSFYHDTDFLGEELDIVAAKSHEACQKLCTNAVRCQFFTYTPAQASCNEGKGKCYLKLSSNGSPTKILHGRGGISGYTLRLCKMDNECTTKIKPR
Target sequence (P03951 388-625 limits assumed): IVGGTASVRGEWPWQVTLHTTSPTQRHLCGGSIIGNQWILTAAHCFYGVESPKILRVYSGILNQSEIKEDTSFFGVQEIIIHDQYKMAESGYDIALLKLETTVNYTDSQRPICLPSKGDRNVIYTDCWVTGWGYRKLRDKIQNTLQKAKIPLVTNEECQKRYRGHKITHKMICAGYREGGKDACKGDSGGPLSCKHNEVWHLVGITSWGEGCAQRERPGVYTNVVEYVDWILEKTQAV
Numbers stand for hits; 0 = inactive; - = no result given.

SMILES | FXIIa inh 1536 | Calpain2 inh | hK5 inh | Thrombin inh | FXIa inh
Cc1cc(-c2nnco2)c(C)n1-c1ccc(F)cc1 | 0 | 0 | 0 | 0 | 0
Cc1cc(/C=C(\C#N)C(=O)Nc2ccccc2)c(C)n1-c1cccnc1 | 0 | 0 | 0 | 0 | 0
COc1ccc(CNC(=O)CCC(=O)Nc2nnc(CC(C)C)s2)cc1 | 0 | 0 | 0 | 0 | 0
CCn1c(SCc2nc3cc(OC)c(OC)cc3c(=O)[nH]2)nc2ccccc21 | - | 0 | 0 | 0 | 0
CC(=O)Nc1ccc(S(=O)(=O)NCc2cccnc2)cc1 | 0 | 0 | 47 | 0 | 0
Cc1cc2ncn(C(=O)c3ccc4c(c3)OCO4)c2cc1C | 0 | 0 | 0 | 41.2 | 0
CCCOC(=O)c1ccc(Oc2cn[nH]c2-c2ccc(OCC)cc2O)cc1 | 0 | 53 | 0 | 0 | 0
C/C(=N\NC(=S)NCc1ccccc1)c1ccc(C#N)cc1 | 0 | 0 | 54.0 | 0 | 0
COc1ccc(C2N3CC4(C)CN2CC(C)(C3)C4=O)cc1OC (stereo unspecified) | 0 | 0 | 61.4 | 0 | 0
O=C(Cc1ccc([N+](=O)[O-])cc1)Nc1cccc(C(F)(F)F)c1 | 0 | 0 | 0 | 0 | 0
Cc1ccc2c(c1)CC1(CN2C)C(=O)OC2(CCCCC2)OC1=O | 0 | 0 | 0 | 60.9 | 0
O=C(Nc1ccc(Cl)c(C(F)(F)F)c1)N1CCCC(O)C1 (stereo unspecified) | 42.0 | 0 | 0 | 0 | 0
CCCC1=C(C(=O)OCC)C(c2cccnc2)n2nc(C)nc2N1 (stereo unspecified) | 0 | 0 | 0 | 0 | 0
O=C(c1cccc(C(F)(F)F)c1)N1CCc2c([nH]c3ccccc23)C1C(F)(F)F (stereo unspecified) | 0 | 0 | 0 | 0 | 0
O=C(NNc1c(Cl)cccc1Cl)c1cccs1 | 0 | 0 | 0 | 0 | 0
Cc1ccc2cc(C(c3nnnn3CC3CCCO3)N3CCc4ccccc4C3)c(=O)[nH]c2c1 (stereo unspecified) | 0 | 0 | 0 | 0 | 0
Cc1ccc(NC(=O)CSc2nc3ccccc3c(=O)n2CCCC(=O)NCCCN2CCOCC2)cc1 | 0 | 0 | 0 | 0 | 0
Cn1c(CC(=O)NCCO)c(Sc2ccccc2)c2ccccc21 | 0 | 0 | 0 | 0 | 0
COc1cc(CNc2ncn[nH]2)cc(Br)c1OC | 0 | 0 | 71 | 0 | 0
CCc1nnc(NC(=O)CSc2nc3ccccc3o2)s1 | 0 | 0 | 42 | 0 | 0
CCOC(=O)c1cc(-c2ccccc2)sc1NC(=O)CN1C(=O)NC(CC)(c2ccccc2)C1=O (stereo unspecified) | 0 | 0 | 40 | 0 | 0
CC1(C)CC(=O)C2=C(C1)N(Cc1ccccc1)C(=O)C2(NC(=O)C(C)(C)C)C(F)(F)F (stereo unspecified) | 0 | 0 | 53 | 0 | 0
CSc1c(CC(=O)NCCO)n(C)c2ccccc12 | 0 | 0 | 51 | 0 | 0
COC(=O)c1ccc(C2NC(=O)c3c(sc(C)c3C)N2)cc1 (stereo unspecified) | 0 | 0 | 0 | 0 | 0
N#Cc1c(N)nc2c3c(sc(=N)c2c1N)NC(=O)CC3c1ccccc1 (stereo unspecified) | 0 | 0 | 0 | 0 | 0
SMILES | FXIIa inh 1536 | Calpain2 inh | hK5 inh | Thrombin inh | FXIa inh
CC1=C(C(=O)OCCOc2ccccc2)C(c2ccc(C)o2)C2=C(CC(C)(C)CC2=O)N1 (stereo unspecified) | 0 | 0 | 0 | 0 | 0
c1ccc(-n2ncc3c(NCc4cccs4)ncnc32)cc1 | 0 | 64.1 | 0 | 0 | 0
CC(C)COc1cccc(C(=O)NC(=S)Nc2cccc(NC(=O)c3ccccc3Cl)c2)c1 | 0 | 0 | 42 | 0 | 0
COc1ccccc1C(=O)n1nc(-c2cccnc2)nc1N | 85.5 | 0 | 61.3 | - | 0
C/C(CC(=O)Nc1cc(Cl)ccc1C)=N\NC(N)=O | 0 | 0 | 0 | 0 | 0
CCC(C)(C)n1nnnc1C(c1cc2ccc(OC)cc2[nH]c1=O)N1CCN(C2CCCCC2)CC1 (stereo unspecified) | 0 | 0 | 57.4 | 0 | 0
Cc1cc(C(=O)O)ccc1-n1c(C)cc(/C=C(/C#N)C(=O)Nc2ccccc2)c1C | 0 | 59 | - | 0 | 0
Cn1c(N/N=C/c2cccs2)cc(=O)n(C)c1=O | 0 | 0 | 0 | 65 | 0
COc1cc(C(CCN2CCCCC2)c2c(OC)cc(OC)c3c(C)cc(=O)oc23)cc(OC)c1OC (stereo unspecified) | 0 | 0 | 0 | 0 | 0
COC(=O)c1[nH]c2cccc(OC)c2c1NC(=O)CN1CCN(c2cccc(OC)c2)C(C)C1 (stereo unspecified) | 0 | 0 | 125.2 | 0 | 0
Cc1ccc(OC(F)F)c(NC(=O)Nc2cccc(C(F)(F)F)c2)c1 | 0 | 0 | 56 | 0 | 0
CCn1c(=S)[nH]c2scc(-c3cccs3)c2c1=O | 0 | 0 | 0 | 0 | 0
Clc1ccc(CONc2ncnc3nonc23)c(Cl)c1 | 0 | 0 | 0 | 0 | 0
CCc1nnc(NC(=O)Cc2ccc(Br)cc2)s1 | 0 | 0 | 0 | 0 | 0
Cc1c(C(=O)N2CCC(C)CC2)sc2ncnc(N3CCN(c4ccccc4)CC3)c12 | 0 | 63 | 0 | 0 | 0
O=C(CSc1nnc(COc2ccccc2)o1)N1CCOCC1 | 0 | 0 | 0 | 0 | 0
CC(C)c1csc(CN2CCCC(CCC(=O)NCc3ccccc3F)C2)n1 (stereo unspecified) | 0 | 0 | 0 | 0 | 50.0
O=C(CCSc1ccccc1)NC(=O)COC(=O)C1CCCCC1 | - | 60 | 0 | 0 | 0
COc1ccc(CNc2nc(-c3cccnc3)nn2C(C)=O)cc1 | 0 | 0 | 0 | 99.2 | 0
NS(=O)(=O)c1ccc(CCNC(=O)Cc2ccccc2[N+](=O)[O-])cc1 | 59.3 | 0 | 0 | 52.4 | 58.6
COc1cc(C(=O)NCCCc2nc3ccccc3n2Cc2cc(C)ccc2C)cc(OC)c1OC | 0 | 0 | 0 | 0 | 0
COc1ccc(C2C(C(=O)O)c3ccccc3C(=O)N2C)cc1Br (stereo unspecified) | 57.5 | 0 | 0 | 0 | 0
Cn1c(CNc2ccc(Cl)cc2)nnc1SCc1ccccc1 | 0 | 0 | 0 | 0 | 0
O=C(O)CCCCCNc1nc2ncn(Cc3ccccc3)c2c(=O)[nH]1 | 0 | 0 | 0 | 0 | 0
CC1CC(=O)Nc2ccccc2N1C(=O)Nc1ccc(F)cc1F (stereo unspecified) | 0 | 0 | 0 | 0 | 0
SMILES | FXIIa inh 1536 | Calpain2 inh | hK5 inh | Thrombin inh | FXIa inh
Brc1c(C[n+]2ccccc2)nc2ccccn12 | 53.1 | 0 | 0 | 0 | 0
CCCc1nc2c(=O)[nH]c3ccccc3c2o1 | 0 | 0 | 44.3 | 0 | 0
CC(C)c1onc(C(=O)Nc2cccc(O)c2)c1[N+](=O)[O-] | 0 | 0 | 0 | 0 | 0
CCN(CC)CCC(c1ccc2c(c1)OCO2)c1c(O)cc(OC)cc1OC (stereo unspecified) | 0 | 0 | 0 | 0 | 0
Oc1c(Cl)cc(Cl)cc1C(C#Cc1ccccc1)N1CCOCC1 (stereo unspecified) | 0 | 53 | 0 | 0 | 0
CC(C)C[C@H](NC(=O)c1[nH]cnc1C(=O)N[C@@H](C)c1ccccc1)C(=O)OCc1ccccc1 | 0 | 56 | 0 | 0 | 0
Oc1ccc(NC(=S)Nc2ccc(O)cc2)cc1 | 0 | 0 | 0 | 0 | 0

From PubChem
